Entries after “also recorded” stand apart in the source; their conditions may differ.
Tests used:
rmGlu5 = conditions: CHO or HEK293 cells expressing rmGlu5; cited from earlier work
A809V/rmGlu5 = A809V/rmGlu5 (Rattus norvegicus, UniProt P31424, A809V); format: cell-based; conditions: VU0357121 at 1 μM; transiently transfected HEK293
How it was run: (§1)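 HEK293 cells were transiently transfected with mutant rat mGlu5 cDNA using FuGENE 6, plated the next day and assayed the following day. Cells were Fluo4-AM loaded in HBSS/HEPES/probenecid at pH 7.4. Vehicle or a fixed 1 μM PAM was added, then increasing glutamate. Calcium fluorescence was read for 160 s. Glutamate concentration–response curves were fitted by nonlinear regression to compare EC50 values.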

F585I/rmGlu5 = F585I/rmGlu5 (Rattus norvegicus, UniProt P31424, F585I); format: cell-based; conditions: VU0357121 at 1 μM; transiently transfected HEK293
How it was run: as §1

rat mGlu5 [1] = target: T1, rat mGlu5 (Rattus norvegicus, UniProt P31424); test: Antagonist; format: cell-based; conditions: 10 μM test compound
How it was run: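 HEK293 cells stably expressing rat mGlu5 were plated in glutamate/glutamine-free medium 24 h ahead. Cells were loaded with 2 μM Fluo4-AM in HBSS with 2.5 mM probenecid and 20 mM HEPES, pH 7.4, for 45 min at 37 °C. Vehicle or 10 μM test compound went in at 19 s, then ~EC80 glutamate at 109 s. Fluorescence was read for 160 s and normalized to the 100 μM glutamate maximum. Three experiments were run in triplicate, mean ± SEM.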

rat mGlu5 [2] = target: T1, rat mGlu5; format: cell-based
How it was run: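 Rat mGlu5 HEK293 stable cells, plated at 30,000/well in glutamate/glutamine-free medium (dialysed FBS) ≥24 h. Loaded 45 min at 37 °C with 2 μM Fluo4-AM in HBSS, 20 mM HEPES, 2.5 mM probenecid, pH 7.4. Increasing test compound added at 19 s, EC20 glutamate at 109 s. Fluorescence read for 160 s. EC50 from curve fits.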

rat mGlu5 [3] = target: T1, rat mGlu5; test: Single-point PAM screen, potentiation of EC20 glutamate calcium response; format: cell-based; conditions: 1 μM test compound
How it was run: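 HEK293 cells stably expressing rat mGlu5 were plated at 30,000/well in glutamate/glutamine-free medium about 24 h ahead. Cells were loaded with 2 μM Fluo4-AM for 45 min at 37 °C in HBSS/HEPES/probenecid (pH 7.4). Vehicle or 1 μM test compound was added at 19 s, then glutamate at EC20 at 109 s. Fluorescence recorded for 160 s.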

rat mGlu2 = rat mGlu2 (Rattus norvegicus, UniProt P31421); test: Selectivity fold-shift, GIRK thallium flux in HEK/GIRK cells; format: cell-based; conditions: 30 μM test compound
How it was run: (§2)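 HEK cell lines expressing GIRK plus rat mGlu2, 3, 4, 7 or 8 or human mGlu6 were plated overnight at 37 °C. Cells were loaded with 1 μM Fluozin2-AM for 1 h at room temperature. Vehicle or 30 μM test compound was added, then varying glutamate 2.5 min later in thallium buffer (12 mM thallium sulfate). Glutamate curves were fitted by nonlinear regression. Three experiments were run in duplicate or triplicate, mean ± SEM.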

rat mGlu3 = rat mGlu3 (Rattus norvegicus, UniProt P31422); test: as above; format: cell-based; conditions: 30 μM test compound
How it was run: as §2

rat mGlu1 = rat mGlu1 (Rattus norvegicus, UniProt P23385); test: Selectivity fold-shift, calcium assay in HEK293 cells expressing mGlu1; format: cell-based; conditions: 30 μM test compound
How it was run: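 HEK293 cells stably expressing rat mGlu1, handled as for mGlu5 cells: plated in glutamate/glutamine-free medium, loaded with 2 μM Fluo4-AM (45 min, 37 °C, pH 7.4, with probenecid). Vehicle or 30 μM test compound added, then increasing glutamate concentrations. Fluo-4 fluorescence read on FlexStation over 160 s. Concentration-response curves fit by nonlinear regression.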

human mGlu6 = human mGlu6 (Homo sapiens, UniProt O15303); test: Selectivity fold-shift, GIRK thallium flux in HEK/GIRK cells; format: cell-based; conditions: 30 μM test compound
How it was run: as §2

rat mGlu4 = rat mGlu4 (Rattus norvegicus, UniProt P31423); test: as above; format: cell-based; conditions: 30 μM test compound
How it was run: as §2

rat mGlu8 = rat mGlu8 (Rattus norvegicus, UniProt P70579); test: as above; format: cell-based; conditions: 30 μM test compound
How it was run: as §2

rat mGlu7 = rat mGlu7 (Rattus norvegicus, UniProt P35400); test: as above; format: cell-based; conditions: 30 μM test compound
How it was run: as §2

rat mGlu5 [4] = target: T1, rat mGlu5; format: cell-based; conditions: VU0365396 30 μM, EC20 glutamate
rat mGlu5 [5] = target: T1, rat mGlu5; format: cell-based; conditions: 10 μM test compound with VU0357121 50 nM, EC20 glutamate
How it was run: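 Same Fluo4 calcium-flux protocol in rat mGlu5 HEK293 cells. Test compound (10 μM) or vehicle co-applied with reference mGlu5 PAM (50 nM) from one 4× solution, followed by EC20 glutamate. Fluorescence recorded 160 s. Groups compared with EC20 + PAM + vehicle control by one-way ANOVA with Dunnett's test.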

Solubility in assay = format: physicochemical; conditions: above 30 μM in assay

Chain of A809V/rmGlu5 (P31424 21-1203 A809V): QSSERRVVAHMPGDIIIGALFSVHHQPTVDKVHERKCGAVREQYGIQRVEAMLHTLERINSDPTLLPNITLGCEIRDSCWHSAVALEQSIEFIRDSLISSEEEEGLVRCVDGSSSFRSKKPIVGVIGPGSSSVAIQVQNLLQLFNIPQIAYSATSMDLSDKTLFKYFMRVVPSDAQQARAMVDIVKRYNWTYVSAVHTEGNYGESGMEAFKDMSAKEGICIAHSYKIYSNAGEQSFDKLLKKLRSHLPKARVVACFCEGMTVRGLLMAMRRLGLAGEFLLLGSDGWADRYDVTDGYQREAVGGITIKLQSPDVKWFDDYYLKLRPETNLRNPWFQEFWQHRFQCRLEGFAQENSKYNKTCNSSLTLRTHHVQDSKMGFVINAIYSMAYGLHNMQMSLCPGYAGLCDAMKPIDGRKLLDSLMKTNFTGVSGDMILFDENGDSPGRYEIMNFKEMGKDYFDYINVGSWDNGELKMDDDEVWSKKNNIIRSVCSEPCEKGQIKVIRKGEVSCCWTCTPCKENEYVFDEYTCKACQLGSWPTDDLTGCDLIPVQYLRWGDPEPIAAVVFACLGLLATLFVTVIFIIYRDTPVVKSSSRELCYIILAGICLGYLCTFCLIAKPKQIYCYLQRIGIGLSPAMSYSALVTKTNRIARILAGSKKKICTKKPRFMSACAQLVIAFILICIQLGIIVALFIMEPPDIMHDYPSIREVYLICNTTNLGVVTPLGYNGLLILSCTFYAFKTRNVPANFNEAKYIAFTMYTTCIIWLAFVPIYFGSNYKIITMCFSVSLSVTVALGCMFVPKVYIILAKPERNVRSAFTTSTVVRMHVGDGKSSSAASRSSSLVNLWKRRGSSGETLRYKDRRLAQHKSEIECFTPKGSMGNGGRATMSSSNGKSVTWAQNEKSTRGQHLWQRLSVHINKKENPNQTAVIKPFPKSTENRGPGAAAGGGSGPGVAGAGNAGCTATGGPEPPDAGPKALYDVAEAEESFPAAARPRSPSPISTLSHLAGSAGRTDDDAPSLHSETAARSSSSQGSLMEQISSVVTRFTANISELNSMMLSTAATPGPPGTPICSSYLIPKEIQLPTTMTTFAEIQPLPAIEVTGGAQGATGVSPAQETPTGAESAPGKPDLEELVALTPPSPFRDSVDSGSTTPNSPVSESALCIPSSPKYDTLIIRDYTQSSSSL
Chain of F585I/rmGlu5 (P31424 21-1203 F585I): as the sequence (P31424 21-1203 A809V) above, with F565I, V789A counted along it
T1 sequence (P31424 21-1203): as the sequence (P31424 21-1203 A809V) above, with V789A counted along it
Chain of human mGlu6 (O15303 25-877): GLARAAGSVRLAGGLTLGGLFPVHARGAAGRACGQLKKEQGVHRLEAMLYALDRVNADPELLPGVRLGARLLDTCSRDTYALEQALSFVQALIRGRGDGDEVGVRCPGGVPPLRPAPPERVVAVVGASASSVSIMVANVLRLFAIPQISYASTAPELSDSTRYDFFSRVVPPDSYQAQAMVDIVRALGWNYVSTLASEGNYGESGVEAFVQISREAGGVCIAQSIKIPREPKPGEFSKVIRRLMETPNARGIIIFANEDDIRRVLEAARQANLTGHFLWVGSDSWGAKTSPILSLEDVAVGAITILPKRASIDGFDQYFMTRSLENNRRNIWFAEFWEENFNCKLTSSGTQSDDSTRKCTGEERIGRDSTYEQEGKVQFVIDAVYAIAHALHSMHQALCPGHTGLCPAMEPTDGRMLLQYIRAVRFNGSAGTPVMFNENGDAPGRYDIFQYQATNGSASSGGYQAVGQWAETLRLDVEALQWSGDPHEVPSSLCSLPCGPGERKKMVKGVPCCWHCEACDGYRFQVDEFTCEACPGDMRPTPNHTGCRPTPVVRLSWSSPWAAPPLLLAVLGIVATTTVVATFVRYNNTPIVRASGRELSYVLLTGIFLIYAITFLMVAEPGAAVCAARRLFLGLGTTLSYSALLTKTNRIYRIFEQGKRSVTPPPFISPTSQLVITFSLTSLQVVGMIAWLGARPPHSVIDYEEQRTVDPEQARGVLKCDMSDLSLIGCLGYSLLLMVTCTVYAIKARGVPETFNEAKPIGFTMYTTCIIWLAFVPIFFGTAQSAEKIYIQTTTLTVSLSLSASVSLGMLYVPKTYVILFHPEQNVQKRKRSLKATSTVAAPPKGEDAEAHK
Chain of rat mGlu7 (P35400 35-915): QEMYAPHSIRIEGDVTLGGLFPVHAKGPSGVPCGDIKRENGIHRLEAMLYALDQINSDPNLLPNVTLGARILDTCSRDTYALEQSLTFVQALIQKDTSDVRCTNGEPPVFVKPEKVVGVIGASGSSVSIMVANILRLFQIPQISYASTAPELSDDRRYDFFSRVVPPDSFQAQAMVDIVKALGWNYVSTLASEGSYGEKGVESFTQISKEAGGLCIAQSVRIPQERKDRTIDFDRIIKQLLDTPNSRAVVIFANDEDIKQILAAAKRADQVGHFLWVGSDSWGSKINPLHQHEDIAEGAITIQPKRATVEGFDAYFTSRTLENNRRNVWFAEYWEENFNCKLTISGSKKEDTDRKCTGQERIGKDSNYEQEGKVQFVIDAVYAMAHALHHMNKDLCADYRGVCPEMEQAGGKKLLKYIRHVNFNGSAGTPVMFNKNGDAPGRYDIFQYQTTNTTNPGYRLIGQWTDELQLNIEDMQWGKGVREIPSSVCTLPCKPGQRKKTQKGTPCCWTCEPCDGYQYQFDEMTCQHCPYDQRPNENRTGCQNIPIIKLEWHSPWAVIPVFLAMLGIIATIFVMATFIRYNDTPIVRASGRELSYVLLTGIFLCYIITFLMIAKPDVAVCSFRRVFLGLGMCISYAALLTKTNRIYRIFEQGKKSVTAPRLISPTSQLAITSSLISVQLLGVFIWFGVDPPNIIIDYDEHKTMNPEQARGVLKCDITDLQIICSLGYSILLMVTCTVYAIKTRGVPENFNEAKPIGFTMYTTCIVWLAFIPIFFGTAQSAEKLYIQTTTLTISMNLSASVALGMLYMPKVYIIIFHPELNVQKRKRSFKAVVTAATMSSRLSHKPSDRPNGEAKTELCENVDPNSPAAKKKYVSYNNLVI
Chain of rat mGlu8 (P70579 34-908): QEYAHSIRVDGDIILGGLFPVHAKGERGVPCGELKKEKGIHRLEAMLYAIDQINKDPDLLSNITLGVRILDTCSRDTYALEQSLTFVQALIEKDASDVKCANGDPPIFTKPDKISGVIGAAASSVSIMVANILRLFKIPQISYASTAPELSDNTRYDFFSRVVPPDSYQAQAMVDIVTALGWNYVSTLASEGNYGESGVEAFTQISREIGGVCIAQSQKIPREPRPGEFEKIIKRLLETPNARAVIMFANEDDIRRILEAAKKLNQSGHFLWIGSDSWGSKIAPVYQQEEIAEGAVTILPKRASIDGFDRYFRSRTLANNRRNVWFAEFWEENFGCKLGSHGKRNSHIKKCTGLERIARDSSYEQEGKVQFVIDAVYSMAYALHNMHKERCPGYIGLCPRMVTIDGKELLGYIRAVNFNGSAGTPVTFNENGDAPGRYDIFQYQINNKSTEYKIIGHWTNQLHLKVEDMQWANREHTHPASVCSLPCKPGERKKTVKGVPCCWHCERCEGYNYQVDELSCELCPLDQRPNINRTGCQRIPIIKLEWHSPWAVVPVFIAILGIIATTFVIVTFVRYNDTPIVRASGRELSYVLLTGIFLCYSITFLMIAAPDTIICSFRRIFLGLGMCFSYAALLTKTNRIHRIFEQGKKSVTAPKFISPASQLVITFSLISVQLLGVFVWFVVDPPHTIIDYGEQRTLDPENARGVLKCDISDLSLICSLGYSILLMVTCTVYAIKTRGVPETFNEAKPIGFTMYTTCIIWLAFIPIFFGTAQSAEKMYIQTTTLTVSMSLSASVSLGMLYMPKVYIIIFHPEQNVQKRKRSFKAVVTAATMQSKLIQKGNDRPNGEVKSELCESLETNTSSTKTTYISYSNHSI
Chain of rat mGlu4 (P31423 33-912): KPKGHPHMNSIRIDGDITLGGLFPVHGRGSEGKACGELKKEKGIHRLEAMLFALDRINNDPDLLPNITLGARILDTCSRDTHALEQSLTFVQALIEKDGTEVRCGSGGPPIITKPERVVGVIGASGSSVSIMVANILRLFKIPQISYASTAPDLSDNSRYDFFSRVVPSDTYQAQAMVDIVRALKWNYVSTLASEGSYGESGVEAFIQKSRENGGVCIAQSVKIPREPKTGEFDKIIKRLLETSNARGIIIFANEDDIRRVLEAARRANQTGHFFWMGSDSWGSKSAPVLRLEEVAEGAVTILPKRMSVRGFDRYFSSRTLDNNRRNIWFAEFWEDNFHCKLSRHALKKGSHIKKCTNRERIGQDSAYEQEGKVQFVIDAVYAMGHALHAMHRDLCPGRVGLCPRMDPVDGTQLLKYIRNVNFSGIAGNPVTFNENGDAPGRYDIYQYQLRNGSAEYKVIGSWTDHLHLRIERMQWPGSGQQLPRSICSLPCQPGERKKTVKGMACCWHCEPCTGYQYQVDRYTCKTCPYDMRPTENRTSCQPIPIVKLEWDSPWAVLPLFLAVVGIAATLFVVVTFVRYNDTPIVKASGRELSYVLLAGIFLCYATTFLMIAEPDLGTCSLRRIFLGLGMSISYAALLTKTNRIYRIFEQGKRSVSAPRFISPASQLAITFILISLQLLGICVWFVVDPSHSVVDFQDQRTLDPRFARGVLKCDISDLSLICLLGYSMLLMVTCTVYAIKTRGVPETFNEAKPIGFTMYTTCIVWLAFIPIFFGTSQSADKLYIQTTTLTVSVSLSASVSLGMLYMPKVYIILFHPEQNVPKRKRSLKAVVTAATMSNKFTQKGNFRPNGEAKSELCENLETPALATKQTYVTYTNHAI

For O=C(c1ccc(F)cc1)N1CCC[C@H](c2nc(-c3ccccn3)no2)C1 [(S)-FPOPM, (S)-(4-fluorophenyl)(3-(3-(pyridin-2-yl)-1,2,4-oxadiazol-5-yl)piperidin-1-yl)methanone], the “intrinsic agonist activity at rmGlu5” value (rmGlu5) is listed as “have no effect on mGlu5 alone”.
For O=C(c1ccc(F)cc1)N1CCC[C@H](c2nc(-c3cccs3)no2)C1 [(S)-FTOPM, (S)-(4-fluorophenyl)(3-(3-(thiophen-2-yl)-1,2,4-oxadiazol-5-yl)piperidin-1-yl)methanone], the “intrinsic agonist activity at rmGlu5” value (rmGlu5) is listed as “display intrinsic agonist activity at moderate to high concentrations”.
For N#Cc1cccc(C(=O)Nc2cc(-c3ccccc3)nn2-c2ccccc2)c1 [CDPPB, 3-cyano-N-(1,3-diphenyl-1H-pyrazol-5-yl)benzamide], the “intrinsic agonist activity at rmGlu5” value (rmGlu5) is listed as “display intrinsic agonist activity at moderate to high concentrations”.
In the case of O=C(Nc1ccc(Cl)cc1CN1C(=O)c2ccccc2C1=O)c1ccccc1O [CPPHA, N-{4-chloro-2-[(1,3-dioxo-1,3-dihydro-2H-isoindol-2-yl)methyl]phenyl}-2-hydroxybenzamide], the “PAM response at the A809V/rmGlu5 mutant” value (A809V/rmGlu5) is listed as “but not CPPHA is lost”, the “intrinsic agonist activity at rmGlu5” value (rmGlu5) is listed as “have no effect on mGlu5 alone” and the “PAM response at the F585I/rmGlu5 mutant” value (F585I/rmGlu5) is listed as “is lost”.
In the case of Cc1cccc(C#Cc2ccccc2)n1 [MPEP, 2-methyl-6(phenylethynyl)pyridine, reference compound], the “inhibition of the effect of EC80 glutamate on mGlu5” value (rat mGlu5 [1]) is reported as “blockade”.
For CNc1ncc(C#Cc2ccccc2)cn1 [MPPA, N-methyl-5-(phenylethynyl)pyrimidin-2-amine], the “intrinsic agonist activity at rmGlu5” value (rmGlu5) is given as “have no effect on mGlu5 alone”.
With CCCOc1ccc(C(=O)Nc2ccc(Cl)cn2)cc1 [VU0001850, N-(5-chloropyridin-2-yl)-4-propoxybenzamide] the EC50 (rat mGlu5 [2]) was 1.3 µM and the “potentiation of response to suboptimal (EC20) glutamate” value (“potentiation of response to suboptimal” below) (rat mGlu5 [3]) was “potentiated the response to glutamate at submicromolar concentrations”.
In the case of CCCCOc1ccc(C(=O)Nc2ccccc2F)cc1 [VU0040237, 4-butoxy-N-(2-fluorophenyl)benzamide], the EC50 (rat mGlu5 [2]) is reported as 0.35 µM and the “potentiation of response to suboptimal” value (rat mGlu5 [3]) is reported as “potentiated the response to glutamate at submicromolar concentrations”.
With CCCCOc1ccc(C(=O)Nc2ccc(Cl)cn2)cc1 [VU0125936, 4-butoxy-N-(5-chloropyridin-2-yl)benzamide] the EC50 (rat mGlu5 [2]) was 0.664 µM and the “potentiation of response to suboptimal” value (rat mGlu5 [3]) was “potentiated the response to glutamate at submicromolar concentrations”.
With CCCCOc1ccc(C(=O)Nc2ccc(F)cc2F)cc1 [VU0357121, 4-butoxy-N-(2,4-difluorophenyl)benzamide] the “PAM response at the A809V/rmGlu5 mutant” value (A809V/rmGlu5) was “inhibited the ability of VU0357121 to shift the glutamate concentration−response curve; also recorded: led to an inhibition of VU0357121 activity”, the “inhibition of the effect of EC80 glutamate on mGlu5” value (rat mGlu5 [1]) was “did not inhibit the effect of glutamate on mGlu5” and the “increase in potency over the HTS hit” value (rat mGlu5 [2]; versus VU0040237) was 10 fold. For the same compound, the “modulation of agonist response (PAM activity) at mGlu2” value (rat mGlu2) was “does not have PAM activity”, the “modulation of agonist response (PAM activity) at mGlu3” value (rat mGlu3) was “does not have PAM activity” and the “PAM response at the F585I/rmGlu5 mutant” value (F585I/rmGlu5) was “had no effect on its function”. For the same compound, the “effect on glutamate concentration-response curve at mGlu1” value (rat mGlu1) was “weak inhibition of glutamate responses at mGlu1”, the “modulation of agonist response (PAM activity) at mGlu6” value (human mGlu6) was “does not have PAM activity” and the “modulation of agonist response (PAM activity) at mGlu4” value (rat mGlu4) was “does not have PAM activity”. For the same compound, the “potentiation of response to suboptimal” value (rat mGlu5 [3]) was “potentiated the response to glutamate at submicromolar concentrations”, the “modulation of agonist response (PAM activity) at mGlu8” value (rat mGlu8) was “does not have PAM activity” and the “modulation of agonist response (PAM activity) at mGlu7” value (rat mGlu7) was “does not have PAM activity”.
With CCCCOc1ccc(C(=O)Nc2c(F)cccc2F)cc1 [VU0365396, 4-butoxy-N-(2,6-difluorophenyl)benzamide] the “effect of VU0365396 on CPPHA-induced potentiation” value (rat mGlu5 [4]) was “had no effect on CPPHA-induced potentiation of mGlu5 responses; also recorded: has no effect on CPPHA activity”, the “effect of VU0365396 on the VU0357121 CRC” value (rat mGlu5 [4]) was “induced a parallel rightward shift in the VU0357121 CRC; also recorded: induces a parallel rightward shift in the VU0357121 concentration−response curve” and the “inhibition of VU0357121 PAM activity” value (rat mGlu5 [5]) was “caused the most robust inhibition; also recorded: induces the most robust inhibition of VU0357121 effects”. The solubility (Solubility in assay) was “limitations with solubility precluded studies with higher concentrations”.
For O=C(Nc1cc(-c2ccccc2)nn1-c1ccccc1)c1ccc([N+](=O)[O-])cc1 [VU-29, 4-nitro-N-(1,3-diphenyl-1H-pyrazol-5-yl)benzamide, reference compound], the “PAM response at the A809V/rmGlu5 mutant” value (A809V/rmGlu5) was “is lost” and the “PAM response at the F585I/rmGlu5 mutant” value (F585I/rmGlu5) was “but not VU29 is lost”.

From publication PMC2957851 (ACS Chemical Neuroscience, 2010)
